Values after ≈ are worked out from the molar mass of the structure shown.
Columns and labels:
[1] = tested on: Mycobacterium tuberculosis; test: Antimycobacterial activity against Mycobacterium tuberculosis H37Rv after 7 days; format: functional; conditions: 168 h
In short: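 Rapid direct susceptibility test in 48-well plates. Two-fold dilutions of compound from DMSO stocks were mixed with an equal volume of bacterial suspension. Medium-only wells served as growth controls and water-only wells as no-growth controls. Plates were sealed and held at 37 C in a humid box, and controls were checked at 3 days. MIC (90% growth inhibition) was read visually by high-magnification observation of the cells and re-read at 7 days.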

[2] = tested on: Stenotrophomonas maltophilia; test: Antibacterial activity against Stenotrophomonas maltophilia ATCC 13636 after 18 to 24 hrs by two-fold serial dilution method; format: functional
In short: (§1)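 Agar two-fold dilution MIC. Compounds were dissolved in 0.1 N NaOH and water, then serially diluted in melted Mueller-Hinton agar, with top concentrations starting at 128. Plates were inoculated at about 10 cfu and incubated at 35 °C for 18–24 h. MIC was taken as the lowest concentration giving 90% inhibition of growth.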

Pseudomonas aeruginosa = test: Antibacterial activity against Pseudomonas aeruginosa ATCC 27853 after 18 to 24 hrs by two-fold serial dilution method; format: functional; in short: as §1
Klebsiella aerogenes = test: Antibacterial activity against Enterobacter aerogenes ATCC 13048 after 18 to 24 hrs by two-fold serial dilution method; format: functional; in short: as §1
[3] = tested on: Staphylococcus epidermidis; test: Antibacterial activity against methicillin-resistant Staphylococcus epidermidis 13-3 after 18 to 24 hrs by two-fold serial dilution method; format: functional
In short: (§2)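 Agar two-fold serial dilution in Mueller-Hinton agar. Strains came from the Chinese Center for Disease Control and Prevention. Compounds were dissolved in 0.1 N NaOH and water, then diluted in melted agar to final levels stepping down from 128. Plates were inoculated with bacterial cfu and incubated at 35 C for 18–24 h. MIC is the lowest concentration giving 90% growth inhibition.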

Enterococcus faecalis [4] = test: Antibacterial activity against Enterococcus faecalis ATCC 29212 after 18 to 24 hrs by two-fold serial dilution method; format: functional; in short: as §1
Staphylococcus aureus [5] = test: Antibacterial activity against methicillin-sensitive Staphylococcus aureus ATCC 29213 after 18 to 24 hrs by two-fold serial dilution method; format: functional; in short: as §2
Morganella morganii = test: Antibacterial activity against Morganella morganii ATCC 25830 after 18 to 24 hrs by two-fold serial dilution method; format: functional; in short: as §1
Klebsiella pneumoniae [6] = test: Antibacterial activity against extended-spectrum beta-lactamase deficient Klebsiella pneumoniae 15-2 after 18 to 24 hrs by two-fold serial dilution method; format: functional; in short: as §1
Proteus mirabilis = test: Antibacterial activity against Proteus mirabilis 13-1 after 18 to 24 hrs by two-fold serial dilution method; format: functional; in short: as §1
Providencia rettgeri = test: Antibacterial activity against Providencia rettgeri ATCC 31052 after 18 to 24 hrs by two-fold serial dilution method; format: functional; in short: as §1
Enterococcus faecium [7] = test: Antibacterial activity against Enterococcus faecium ATCC 700221 after 18 to 24 hrs by two-fold serial dilution method; format: functional; in short: as §1
Escherichia coli [8] = test: Antibacterial activity against extended-spectrum beta-lactamase deficient Escherichia coli ATCC 25922 after 18 to 24 hrs by two-fold serial dilution method; format: functional; in short: as §1
Klebsiella pneumoniae [9] = test: Antibacterial activity against extended-spectrum beta-lactamase harboring Klebsiella pneumoniae ATCC 700603 after 18 to 24 hrs by two-fold serial dilution method; format: functional; in short: as §2
Enterococcus faecalis [10] = test: Antibacterial activity against Enterococcus faecalis ATCC 51299 after 18 to 24 hrs by two-fold serial dilution method; format: functional; in short: as §1
Citrobacter freundii = test: Antibacterial activity against extended-spectrum beta-lactamase harboring Citrobacter freundii ATCC 43864 after 18 to 24 hrs by two-fold serial dilution method; format: functional; in short: as §2
Serratia marcescens = test: Antibacterial activity against Serratia marcescens ATCC 21074 after 18 to 24 hrs by two-fold serial dilution method; format: functional; in short: as §1
Enterobacter cloacae = test: Antibacterial activity against Enterobacter cloacae ATCC 43560 after 18 to 24 hrs by two-fold serial dilution method; format: functional
[11] = tested on: Acinetobacter calcoaceticus; test: Antibacterial activity against Acinetobacter calcoaceticus ATCC 19606 after 18 to 24 hrs by two-fold serial dilution method; format: functional; in short: as §1
Escherichia coli [12] = test: Antibacterial activity against extended-spectrum beta-lactamase harboring Escherichia coli ATCC 35218 after 18 to 24 hrs by two-fold serial dilution method; format: functional; in short: as §2
[13] = tested on: Staphylococcus epidermidis; test: Antibacterial activity against methicillin-sensitive Staphylococcus epidermidis ATCC 12228 after 18 to 24 hrs by two-fold serial dilution method; format: functional; in short: as §1
Enterococcus faecium [14] = test: Antibacterial activity against Enterococcus faecium 13-7 after 18 to 24 hrs by two-fold serial dilution method; format: functional; in short: as §1
Proteus vulgaris = test: Antibacterial activity against Proteus vulgaris ATCC 29905 after 18 to 24 hrs by two-fold serial dilution method; format: functional; in short: as §1
Staphylococcus aureus [15] = test: Antibacterial activity against methicillin-resistant Staphylococcus aureus ATCC 33591 after 18 to 24 hrs by two-fold serial dilution method; format: functional; in short: as §2
[16] = Cytotoxicity against African green monkey Vero cells assessed as reduction in cell viability after 72 hrs by MTT assay; format: cell-based; conditions: chlorocebus sabaeus
In short: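 VERO cells were kept in MEM with Earle's salts and 10% FBS at 37 °C, 5% CO2. They were seeded in 96-well plates and allowed to recover for 24 h. Cells were then exposed to compounds in DMSO over a series from 1000 down to 4 for 72 h. Viability was read by MTT, and CC50 was calculated by Bliss analysis.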

SMILES | MIC90 [1] [µg/mL] | MIC90 [2] [µg/mL] | MIC90 (Pseudomonas aeruginosa) [µg/mL] | MIC90 (Klebsiella aerogenes) [µg/mL] | MIC90 [3] [µg/mL] | MIC90 (Enterococcus faecalis [4]) [µg/mL] | MIC90 (Staphylococcus aureus [5]) [µg/mL] | MIC90 (Morganella morganii) [µg/mL] | MIC90 (Klebsiella pneumoniae [6]) [µg/mL] | MIC90 (Proteus mirabilis) [µg/mL] | MIC90 (Providencia rettgeri) [µg/mL] | MIC90 (Enterococcus faecium [7]) [µg/mL] | MIC90 (Escherichia coli [8]) [µg/mL] | MIC90 (Klebsiella pneumoniae [9]) [µg/mL] | MIC90 (Enterococcus faecalis [10]) [µg/mL] | MIC90 (Citrobacter freundii) [µg/mL] | MIC90 (Serratia marcescens) [µg/mL] | MIC90 (Enterobacter cloacae) [µg/mL] | MIC90 [11] [µg/mL] | MIC90 (Escherichia coli [12]) [µg/mL] | further results
NNC(=O)c1ccncc1 [ISONIAZID] | 0.05 (≈ 0.365 µM) |  |  |  |  |  |  |  |  |  |  |  |  |  |  |  |  |  |  |  | 
C[C@H]1COc2c(N3CCN(C)CC3)c(F)cc3c(=O)c(C(=O)O)cn1c23.C[C@H]1COc2c(N3CCN(C)CC3)c(F)cc3c(=O)c(C(=O)O)cn1c23.O [LEVOFLOXACIN] |  | 1 | 2 | 0.06 | 4 | 1 | 0.125 | ≤ 0.03 | ≤ 0.03 | ≤ 0.03 | ≤ 0.03 | 16 | ≤ 0.03 | 0.5 | 1 | ≤ 0.03 | 0.125 | ≤ 0.03 | 0.125 | ≤ 0.03 | MIC90 [13]: 0.125 µg/mL; MIC90 (Enterococcus faecium [14]): 64 µg/mL; MIC90 (Proteus vulgaris): ≤ 0.03 µg/mL; MIC90 (Staphylococcus aureus [15]): 0.125 µg/mL
CCO/N=C1\C(=O)N(CCCN2CCN(c3cc4c(cc3F)c(=O)c(C(=O)O)cn4C3CC3)CC2)c2ccc(C)cc21 | 3.12 (≈ 5.42 µM) | 0.06 (≈ 0.104 µM) | 1 (≈ 1.74 µM) | ≤ 0.03 | 2 (≈ 3.47 µM) | 0.5 (≈ 0.869 µM) | 0.125 (≈ 0.217 µM) | ≤ 0.03 | ≤ 0.03 | ≤ 0.03 | ≤ 0.03 | 4 (≈ 6.95 µM) | ≤ 0.03 | 0.5 (≈ 0.869 µM) | 1 (≈ 1.74 µM) | ≤ 0.03 | 0.06 (≈ 0.104 µM) | ≤ 0.03 | 0.5 (≈ 0.869 µM) | ≤ 0.03 | MIC90 [13]: 0.125 µg/mL (≈ 0.217 µM); MIC90 (Enterococcus faecium [14]): 32 µg/mL (≈ 55.6 µM); MIC90 (Proteus vulgaris): ≤ 0.03 µg/mL; CC50 at 72 h [16]: 128 µg/mL (≈ 222 µM); MIC90 (Staphylococcus aureus [15]): 0.125 µg/mL (≈ 0.217 µM)
Cc1ccc2c(c1)C(=O)C(=O)N2CCCOC(=O)c1cn(C2CC2)c2cc(N3CCN(CCCN4C(=O)C(=O)c5cc(C)ccc54)CC3)c(F)cc2c1=O | 50 (≈ 68.1 µM) | 128 (≈ 174 µM) | 128 (≈ 174 µM) | 128 (≈ 174 µM) | 128 (≈ 174 µM) | 64 (≈ 87.2 µM) | 64 (≈ 87.2 µM) | 64 (≈ 87.2 µM) | 64 (≈ 87.2 µM) | 64 (≈ 87.2 µM) | 128 (≈ 174 µM) | 128 (≈ 174 µM) | 8 (≈ 10.9 µM) | 64 (≈ 87.2 µM) | > 128 | 64 (≈ 87.2 µM) | > 128 | 32 (≈ 43.6 µM) | 64 (≈ 87.2 µM) | 8 (≈ 10.9 µM) | MIC90 [13]: 32 µg/mL (≈ 43.6 µM); MIC90 (Enterococcus faecium [14]): > 128 µg/mL; MIC90 (Proteus vulgaris): 64 µg/mL (≈ 87.2 µM); CC50 at 72 h [16]: 64 µg/mL (≈ 87.2 µM); MIC90 (Staphylococcus aureus [15]): > 128 µg/mL
CCO/N=C1\C(=O)N(CCCN2CCN(c3cc4c(cc3F)c(=O)c(C(=O)OCCCN3C(=O)/C(=N/OCC)c5cc(C)ccc53)cn4C3CC3)CC2)c2ccc(C)cc21 | 50 (≈ 61 µM) | 128 (≈ 156 µM) | 128 (≈ 156 µM) | 64 (≈ 78.1 µM) | 64 (≈ 78.1 µM) | 64 (≈ 78.1 µM) | 64 (≈ 78.1 µM) | 32 (≈ 39 µM) | 32 (≈ 39 µM) | 64 (≈ 78.1 µM) | 64 (≈ 78.1 µM) | 128 (≈ 156 µM) | 16 (≈ 19.5 µM) | 128 (≈ 156 µM) | 128 (≈ 156 µM) | 64 (≈ 78.1 µM) | 64 (≈ 78.1 µM) | 128 (≈ 156 µM) | 64 (≈ 78.1 µM) | 16 (≈ 19.5 µM) | MIC90 [13]: 32 µg/mL (≈ 39 µM); MIC90 (Enterococcus faecium [14]): > 128 µg/mL; MIC90 (Proteus vulgaris): 64 µg/mL (≈ 78.1 µM); CC50 at 72 h [16]: 64 µg/mL (≈ 78.1 µM); MIC90 (Staphylococcus aureus [15]): 128 µg/mL (≈ 156 µM)
CO[C@H]1/C=C/O[C@@]2(C)Oc3c(C)c(O)c4c(O)c(c(/C=N/N5CCN(C)CC5)c(O)c4c3C2=O)NC(=O)/C(C)=C\C=C\[C@H](C)[C@H](O)[C@@H](C)[C@@H](O)[C@@H](C)[C@H](OC(C)=O)[C@@H]1C [RIFAMPIN] | 0.39 (≈ 0.474 µM) |  |  |  |  |  |  |  |  |  |  |  |  |  |  |  |  |  |  |  | 

Source: ChEMBL document CHEMBL4270565, “Design, synthesis and antimicrobial evaluation of propylene-tethered ciprofloxacin-isatin hybrids” (Eur J Med Chem, 2018)
